The values that follow come from ChEMBL document CHEMBL4251709, “Synthesis, Biological Investigation, and Structural Revision of Sielboldianin A” (J Nat Prod, 2018).

Structures are written as SMILES.

The test system of one test is HepG2. Nature of the test: Antioxidant activity in human HepG2 cells assessed as inhibition of ABAP-induced peroxyl radical generation incubated for 60 mins measured for 60 mins by DCFH-DA probe based fluorescence assay. The settings on record: HepG2, 1 h. It counts as functional, cell-based. Put shortly: (§1)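 HepG2 cells grown in MEM Earle's with gentamycin, L-alanyl-L-glutamine, nonessential amino acids, sodium pyruvate and 10% FBS at 37 °C, 5% CO2. 80 000 cells per well were seeded 24 h ahead, ~50% confluent at testing. Sesquiterpenoids were dissolved in DMSO, giving 1% DMSO final in all wells including controls. IC50 from dose–response Hill-slope fit, three experiments, mean ± SD.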
In the case of `Cc1ccc([C@]2(C)CC[C@@H](C(C)(C)O)O2)cc1`, the IC50 (usually the concentration that inhibits the measured activity by half) was > 100 µM.
The same measure, in the same setting: the result for `Cc1ccc([C@]2(C)CC[C@@H](C(C)(C)O)O2)cc1O` reads 18 µM; that for `CC(C)=CCC[C@](C)(O)c1ccc(C)cc1`, > 100 µM; that for `O=c1c(O)c(-c2ccc(O)c(O)c2)oc2cc(O)cc(O)c12` [QUERCETIN], 65 µM.

The test system of the next test is K562. Nature of the test: Cytotoxicity against human K562 cells assessed as inhibition of cell growth after 5 days by MTT assay. It counts as cell-based. Conditions: K562, 120 h. The essentials:
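K562 cells kept in antibiotic-free RPMI with 2-mercaptoethanol (2 μM), L-glutamine (2 mM) and 10% FCS. 100 μL of cells at 40 000 cells/mL were mixed with 100 μL of serially diluted compound (DMSO stock) in medium, with a drug-free control. Incubation 5 days, 37 °C, 5% CO2. MTT (3 mg/mL) for 3 h, formazan taken up in DMSO, read at 540 and 690 nm. IC50 as % of control growth, three experiments.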
(In general: Tetrazolium assays rely on reduction of a dye to a coloured formazan, in cell work by metabolically active cells.)
In the case of `Cc1ccc([C@]2(C)CC[C@@H](C(C)(C)O)O2)cc1`, the IC50 is > 50 µM.
Turning to `Cc1ccc([C@]2(C)CC[C@@H](C(C)(C)O)O2)cc1O`, the half-inhibitory concentration (IC50) is > 50 µM.
On to `CC(C)=CCC[C@](C)(O)c1ccc(C)cc1`, for which the 50% inhibitory concentration (IC50) was > 50 µM.
Same read-out and setting: the same measure for `O=c1c(O)c(-c2ccc(O)c(O)c2)oc2cc(O)cc(O)c12` [QUERCETIN]: 2.5 µM.

For the next test, the system named is HepG2. Nature of the test: Antioxidant activity in human HepG2 cells assessed as inhibition of cumene hydroperoxide-mediated lipid peroxidation incubated for 60 mins followed by cumOOH addition for 60 mins measured for 60 mins by C11-BODIPY probe based fluorescence assay. Format: functional, cell-based. Conditions: HepG2, 1 h. The essentials:
as §1
As to `Cc1ccc([C@]2(C)CC[C@@H](C(C)(C)O)O2)cc1`, the IC50 was > 100 µM.
Same read-out and setting: the result for `Cc1ccc([C@]2(C)CC[C@@H](C(C)(C)O)O2)cc1O` reads 31 µM.
As to `CC(C)=CCC[C@](C)(O)c1ccc(C)cc1`, the IC50 is > 100 µM.
The same measure, in the same setting: the same measure for `O=c1c(O)c(-c2ccc(O)c(O)c2)oc2cc(O)cc(O)c12` [QUERCETIN]: 12 µM.
